The source made the active and inactive calls. The rule behind the calls is not given here.
How the values were obtained:
Mus musculus [1] = test: Induction hematopoietic stem cell mobilization in C57BL/6 mouse assessed as increase in CXCR4+ cells in blood at 50 mg/kg, sc measured after 2 hrs by APC-conjugated anti-CXCR4-staining based flow cytometry relative to vehicle control; type: functional, organism-based
Procedure, shortened: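 Male C57BL/6 mice, 8–10 weeks old, given a single SC injection at escalating doses of 1, 6, 20, 35 and 50 mg/kg. Blood collected 2 h later and stained with antibodies including APC-anti-CXCR4. CXCR4⁺ cells counted by flow cytometry, at least 60,000 events per sample. n = 3 per group; mean ± SEM; t test against vehicle.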

Mus musculus [2] = test: In vivo induction of WBC mobilization in C57BL/6 mouse at 35 mg/kg, sc measured after 2 hrs; type: functional, organism-based
Procedure, shortened: (§1)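 C57BL/6 mice given a single SC injection at 6 or 35 mg/kg. Blood collected 2 h after dosing and analysed for total white blood cells, neutrophils, lymphocytes and monocytes.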

Cytochrome P450 2C9 = Cytochrome P450 2C9 (Homo sapiens, UniProt P11712); test: Inhibition of human liver microsomal CYP2C9; type: ADME
Chain of Cytochrome P450 2C9 (P11712 whole entry): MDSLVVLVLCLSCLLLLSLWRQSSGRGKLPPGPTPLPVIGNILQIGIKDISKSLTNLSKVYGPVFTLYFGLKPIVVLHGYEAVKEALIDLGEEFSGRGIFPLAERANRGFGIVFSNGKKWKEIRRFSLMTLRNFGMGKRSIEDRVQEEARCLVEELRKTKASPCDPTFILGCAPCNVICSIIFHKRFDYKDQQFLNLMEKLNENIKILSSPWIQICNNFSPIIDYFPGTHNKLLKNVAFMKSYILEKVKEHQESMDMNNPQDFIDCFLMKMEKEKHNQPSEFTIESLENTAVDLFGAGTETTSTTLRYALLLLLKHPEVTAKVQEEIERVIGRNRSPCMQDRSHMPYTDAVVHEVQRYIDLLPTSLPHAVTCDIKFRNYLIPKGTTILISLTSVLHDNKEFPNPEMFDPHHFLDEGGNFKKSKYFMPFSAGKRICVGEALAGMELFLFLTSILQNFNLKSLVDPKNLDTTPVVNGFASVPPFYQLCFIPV

Mus musculus [3] = test: In vivo antagonist activity at CXCR4 in C57BL/6 mouse assessed as induction of lymphocytes molization at 35 mg/kg, sc measured after 2 hrs relative to untreated control; type: functional
[4] = target: C-C chemokine receptor type 5 (Homo sapiens) (UniProt P51681); test: Antagonist activity at human CCR5 expressed in CHOK1 cells assessed as inhibition of CCL3-induced cAMP accumulation at 10 uM preincubated for 30 mins followed agonist addition measured after 30 to 60 mins; type: functional, cell-based
Chain of C-C chemokine receptor type 5 (Homo sapiens) (P51681 whole entry, looked up): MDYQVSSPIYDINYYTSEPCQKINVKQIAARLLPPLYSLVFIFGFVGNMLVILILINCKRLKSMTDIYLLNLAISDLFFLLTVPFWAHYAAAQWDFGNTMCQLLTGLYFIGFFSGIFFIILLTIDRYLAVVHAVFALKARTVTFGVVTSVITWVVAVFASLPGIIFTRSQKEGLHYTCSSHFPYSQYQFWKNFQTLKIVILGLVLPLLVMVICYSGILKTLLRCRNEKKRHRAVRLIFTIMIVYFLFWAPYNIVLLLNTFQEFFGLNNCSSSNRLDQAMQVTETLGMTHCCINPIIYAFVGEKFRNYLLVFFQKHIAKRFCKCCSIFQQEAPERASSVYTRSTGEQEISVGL
Procedure, shortened: (§2)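 GPCR cAMP assay with a single test concentration of 10 μM; result expressed as percentage inhibition for each chemokine receptor.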

Rattus norvegicus [5] = test: Renal toxicity in Sprague-Dawley rat assessed as effect on kidney color at 50 mg/kg/day, sc administered for 14 days relative to control; type: organism-based; settings: in vivo, 336 h
Procedure, shortened: (§3)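 Non-GLP 14-day repeated-dose study in SD rats given 50 mg/kg/day SC. Major organs (liver, kidney, lung, heart) compared with vehicle for size, weight and colour. Blood analysed for hematological and biochemical parameters.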

Rattus norvegicus [6] = test: Hepatotoxicity in Sprague-Dawley rat assessed as effect on liver weight at 50 mg/kg/day, sc administered for 14 days relative to control; type: toxicity, organism-based; settings: in vivo, 336 h; procedure, shortened: as §3
Mus musculus [7] = test: Induction of hematopoietic stem cell mobilization in C57BL/6 mouse assessed as increase in CFU-GM colonies from PBMC at 6 mg/kg, sc administered on day 5 post 100 ug/kg/day G-CSF addition for 4 days measured after 2 hrs post compound dose by colony forming assay relative to G-CSF alone; type: functional
Procedure, shortened: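 Male C57BL/6 mice given G-CSF 100 µg/kg SC daily for 4 days. On day 5, G-CSF was co-injected SC with compound. Heparinized blood taken 2 h later; PBMCs isolated and cultured in methylcellulose medium for 10–14 days. CFU-GM colonies (aggregates of ≥50 cells) counted under an inverted microscope. Mean ± SEM, 8–12 mice per group, t test.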

Rattus norvegicus [8] = test: Renal toxicity in Sprague-Dawley rat assessed as effect on kidney size at 50 mg/kg/day, sc administered for 14 days relative to control; type: organism-based; settings: in vivo, 336 h; procedure, shortened: as §3
Mus musculus [9] = test: In vivo antagonist activity at CXCR4 in C57BL/6 mouse assessed as induction of neutrophils molization at 35 mg/kg, sc measured after 2 hrs relative to untreated control; type: functional
[10] = Half life in C57BL/6 mouse at 6 mg/kg, sc measured up to 4 hrs post dose by LC-MS/MS analysis; type: ADME, organism-based; settings: in vivo
Procedure, shortened: (§4)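 Male C57BL/6 mice (23.4–25.4 g), quarantined one week, non-fasted, n = 3; single SC dose of 6 mg/kg in 100% saline. Blood taken by cardiac puncture at 0, 0.03, 0.08, 0.25, 1, 1.5, 2 and 4 h and stored at -80 °C. Plasma analysed by LC–MS/MS; parameters from non-compartmental analysis; mean ± SD.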

Cytochrome P450 2E1 = Cytochrome P450 2E1 (Homo sapiens, UniProt P05181); test: Inhibition of human liver microsomal CYP2E1; type: ADME
Chain of Cytochrome P450 2E1 (P05181 whole entry): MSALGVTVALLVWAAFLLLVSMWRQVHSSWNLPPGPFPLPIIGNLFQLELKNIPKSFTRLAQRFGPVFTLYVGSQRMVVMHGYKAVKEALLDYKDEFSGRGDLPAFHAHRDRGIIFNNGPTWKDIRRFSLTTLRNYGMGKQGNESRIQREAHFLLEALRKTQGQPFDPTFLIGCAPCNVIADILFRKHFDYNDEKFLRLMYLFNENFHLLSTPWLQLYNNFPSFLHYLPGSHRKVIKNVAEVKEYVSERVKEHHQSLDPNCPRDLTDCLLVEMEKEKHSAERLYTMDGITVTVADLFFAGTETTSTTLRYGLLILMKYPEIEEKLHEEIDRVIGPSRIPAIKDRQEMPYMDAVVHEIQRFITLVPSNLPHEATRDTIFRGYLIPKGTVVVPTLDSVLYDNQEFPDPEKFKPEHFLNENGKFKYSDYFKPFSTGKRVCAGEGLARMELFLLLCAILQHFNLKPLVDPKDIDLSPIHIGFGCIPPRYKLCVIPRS

[11] = target: Chemokine XC receptor 1 (Homo sapiens) (UniProt P46094); test: Antagonist activity at human XCR1 expressed in CHOK1 cells assessed as inhibition of lymphotactin-induced cAMP accumulation at 10 uM preincubated for 30 mins followed agonist addition measured after 30 to 60 mins; type: functional, cell-based; procedure, shortened: as §2
Chain of Chemokine XC receptor 1 (Homo sapiens) (P46094 whole entry): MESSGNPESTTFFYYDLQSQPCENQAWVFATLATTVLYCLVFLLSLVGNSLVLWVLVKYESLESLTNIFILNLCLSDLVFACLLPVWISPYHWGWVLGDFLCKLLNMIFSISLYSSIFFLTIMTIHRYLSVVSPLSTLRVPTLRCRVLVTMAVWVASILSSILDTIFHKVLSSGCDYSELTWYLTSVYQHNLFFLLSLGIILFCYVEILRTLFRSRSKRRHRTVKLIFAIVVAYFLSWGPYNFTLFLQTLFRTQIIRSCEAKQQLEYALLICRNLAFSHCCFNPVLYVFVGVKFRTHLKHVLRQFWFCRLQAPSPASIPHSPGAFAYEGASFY

[12] = AUC (0 to 4 hrs) in C57BL/6 mouse at 6 mg/kg, sc measured up to 4 hrs post dose by LC-MS/MS analysis; type: ADME, organism-based; set-up: dose 6 mg/kg, time < 4 hr, route subcutaneous; settings: in vivo; procedure, shortened: as §4
Mus musculus [13] = test: Induction of hematopoietic stem cell mobilization in C57BL/6 mouse PBMC assessed as increase in CFU-GM colonies at 35 mg/kg, sc administered on day 5 post G-CSF addition measured after 2 hrs post dose by colony forming assay; type: functional, organism-based
Procedure, shortened: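 Male C57BL/6 mice received G-CSF 100 µg/kg SC daily for 4 days. On day 5 they received G-CSF plus compound SC (6 or 35 mg/kg). Heparinized blood taken 2 h later; PBMCs isolated and cultured in methylcellulose medium for 10–14 days. CFU-GM colonies (aggregates of ≥50 cells) counted under an inverted microscope. 8–12 mice per group; mean ± SEM; t test against G-CSF alone.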

[14] = Cmax in C57BL/6 mouse at 6 mg/kg, sc measured up to 4 hrs post dose by LC-MS/MS analysis; type: ADME, organism-based; set-up: dose 6 mg/kg, route subcutaneous; settings: in vivo; procedure, shortened: as §4
[15] = Cytotoxicity against human Detroit 551 cells; type: cell-based
[16] = target: C-C chemokine receptor type 1 (Homo sapiens) (UniProt P32246); test: Antagonist activity at human CCR1 expressed in CHOK1 cells assessed as inhibition of CCL3-induced cAMP accumulation at 10 uM preincubated for 30 mins followed agonist addition measured after 30 to 60 mins; type: functional, cell-based; procedure, shortened: as §2
Chain of C-C chemokine receptor type 1 (Homo sapiens) (P32246 whole entry): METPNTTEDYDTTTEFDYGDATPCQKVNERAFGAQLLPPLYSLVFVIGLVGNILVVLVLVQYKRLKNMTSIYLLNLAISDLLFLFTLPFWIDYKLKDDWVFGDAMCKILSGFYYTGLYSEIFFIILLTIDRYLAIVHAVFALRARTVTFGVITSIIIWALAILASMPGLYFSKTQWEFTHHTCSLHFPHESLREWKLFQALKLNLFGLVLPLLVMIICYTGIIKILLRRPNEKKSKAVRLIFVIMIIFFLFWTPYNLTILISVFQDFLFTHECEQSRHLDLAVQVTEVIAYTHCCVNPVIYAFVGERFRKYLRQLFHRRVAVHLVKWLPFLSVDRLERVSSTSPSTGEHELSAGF

[17] = target: C-X-C chemokine receptor type 1 (Homo sapiens) (UniProt P25024); test: Antagonist activity at human CXCR1 expressed in CHOK1 cells assessed as inhibition of interleukin-8-induced cAMP accumulation at 10 uM preincubated for 30 mins followed agonist addition measured after 30 to 60 mins; type: functional, cell-based; procedure, shortened: as §2
Chain of C-X-C chemokine receptor type 1 (Homo sapiens) (P25024 whole entry): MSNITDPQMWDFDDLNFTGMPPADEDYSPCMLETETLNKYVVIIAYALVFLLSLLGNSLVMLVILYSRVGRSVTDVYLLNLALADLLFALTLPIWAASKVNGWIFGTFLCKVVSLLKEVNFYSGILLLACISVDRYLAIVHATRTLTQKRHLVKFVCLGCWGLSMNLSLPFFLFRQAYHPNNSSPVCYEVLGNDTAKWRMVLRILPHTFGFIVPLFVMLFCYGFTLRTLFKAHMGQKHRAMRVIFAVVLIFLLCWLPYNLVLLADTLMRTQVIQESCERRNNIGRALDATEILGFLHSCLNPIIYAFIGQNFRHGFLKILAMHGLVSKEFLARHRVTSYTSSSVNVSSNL

Rattus norvegicus [18] = test: Renal toxicity in Sprague-Dawley rat assessed as effect on kidney histology parameters up to 100 mg/kg/day, sc after 24 hrs by H and E staining based microscopy; type: organism-based; settings: in vivo
Procedure, shortened: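 Acute kidney histology study in SD rats at doses up to 100 mg/kg. Renal tissue compared with controls by photomicrographs.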

Mus musculus [19] = test: In vivo antagonist activity at CXCR4 in C57BL/6 mouse assessed as induction of neutrophils molization at 35 mg/kg, sc measured after 2 hrs relative to AMD3100; type: functional; set-up: scale not given: the % may be the effect or the level left; procedure, shortened: as §1
[20] = target: C-X-C chemokine receptor type 3 (Homo sapiens) (UniProt P49682); test: Antagonist activity at human CXCR3 expressed in CHOK1 cells assessed as inhibition of CXCL11-induced cAMP accumulation at 10 uM preincubated for 30 mins followed agonist addition measured after 30 to 60 mins; type: functional, cell-based; procedure, shortened: as §2
Chain of C-X-C chemokine receptor type 3 (Homo sapiens) (P49682 whole entry): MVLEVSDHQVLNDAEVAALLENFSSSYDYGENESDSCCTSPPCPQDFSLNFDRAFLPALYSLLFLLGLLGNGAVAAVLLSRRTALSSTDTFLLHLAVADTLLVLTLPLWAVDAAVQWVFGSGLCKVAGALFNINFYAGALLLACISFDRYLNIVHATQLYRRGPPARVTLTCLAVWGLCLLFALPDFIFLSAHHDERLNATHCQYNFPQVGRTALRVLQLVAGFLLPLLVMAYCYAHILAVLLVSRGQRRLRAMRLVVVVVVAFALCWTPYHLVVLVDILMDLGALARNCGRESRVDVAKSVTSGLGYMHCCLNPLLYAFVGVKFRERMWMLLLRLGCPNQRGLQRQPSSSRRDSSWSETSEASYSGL

[21] = target: C-C chemokine receptor type 6 (Homo sapiens) (UniProt P51684); test: Antagonist activity at human CCR6 expressed in CHOK1 cells assessed as inhibition of CCL20-induced cAMP accumulation at 10 uM preincubated for 30 mins followed agonist addition measured after 30 to 60 mins; type: functional, cell-based; procedure, shortened: as §2
Chain of C-C chemokine receptor type 6 (Homo sapiens) (P51684 whole entry): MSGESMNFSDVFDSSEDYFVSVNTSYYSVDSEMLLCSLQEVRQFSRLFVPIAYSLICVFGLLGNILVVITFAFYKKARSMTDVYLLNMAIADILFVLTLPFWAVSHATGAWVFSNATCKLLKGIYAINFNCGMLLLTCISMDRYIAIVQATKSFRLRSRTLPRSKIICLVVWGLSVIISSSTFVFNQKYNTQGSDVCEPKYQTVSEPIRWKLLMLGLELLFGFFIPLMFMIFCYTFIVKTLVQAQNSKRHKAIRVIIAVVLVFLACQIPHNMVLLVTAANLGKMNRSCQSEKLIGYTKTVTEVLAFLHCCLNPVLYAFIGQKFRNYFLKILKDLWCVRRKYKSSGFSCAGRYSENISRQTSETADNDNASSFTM

Rattus norvegicus [22] = test: Renal toxicity in Sprague-Dawley rat assessed as effect on kidney weight at 50 mg/kg/day, sc administered for 14 days relative to control; type: organism-based; settings: in vivo, 336 h; procedure, shortened: as §3

Cc1cc(NC2CCN(C(=O)CCNCC(=O)O)CC2)nc(NCc2cn(CCCNCCCNC3CCCCC3)nn2)n1
Activity (Mus musculus [1]): inactive | Activity (Mus musculus [2]): Active | IC50 (Cytochrome P450 2C9): > 100 µM | fold change (FC) (Mus musculus [3]): 2 - 4 | Efficacy [4]: 0.5% | Activity (Rattus norvegicus [5]): Non-Toxic | Activity (Rattus norvegicus [6]): Non-Toxic | fold change (FC) (Mus musculus [7]): 5.3 | Activity (Rattus norvegicus [8]): Non-Toxic | fold change (FC) (Mus musculus [9]): 2 - 4 | half-life [10]: 30 min | IC50 (Cytochrome P450 2E1): > 100 µM | Efficacy [11]: -2.8% | AUC(0-t) at 4 h [12]: 13500 ng·h/mL | Activity (Mus musculus [13]): Active | Cmax [14]: 16400 ng/mL | CC50 [15]: > 100 µM | Efficacy [16]: -1.2% | Efficacy [17]: 0.3% | Activity (Rattus norvegicus [18]): Non-Toxic | Activity (Mus musculus [19]): 30 - 50% | Efficacy [20]: -7.6% | Efficacy [21]: -2.2% | Activity (Rattus norvegicus [22]): Non-Toxic

Reference: ChEMBL document CHEMBL4024793, “Development of Stem-Cell-Mobilizing Agents Targeting CXCR4 Receptor for Peripheral Blood Stem Cell Transplantation and Beyond” (J Med Chem, 2018)
